# High-throughput results (PubChem BioAssay)
# rRNA inh HTS: inhibitors of bacterial rRNA selective over humanized ribosomes; GFP signal change (wild-type ribosome), % (concentration not given with the values); 1.6% of 350,000 active; E. coli WT GFP vs humanized-ribosome RFP mutants, fluorescence, 24 h; stronger effect = lower value; DMSO median 0, no signal -100;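 active means significant combined selectivity score with lowered wild-type GFP, culture density cut under 30%, mutant RFP and density less affected; inactive means any of these conditions unmet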
# Cneo AK release: Cryptococcus neoformans lysis via adenylate kinase release; C. neoformans lysis, adenylate kinase release luminescence, 4 h; normalised: neutral wells 0, clomiphene wells 100; lysis activity, % at 15 µM; 0.2% of 360,000 active; AID 651654;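 active means mean lysis activity across replicates of at least 80%, whatever share of replicates individually reach that level; inactive means mean lysis activity below 80%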
#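 Test system: log-phase Cryptococcus neoformans yeast cells. Input: 5 × 10^6 yeast cells/mL. Medium: fresh YPD growth medium. Doses: single dose. Incubation: static 4 h at 37 °C with compound, 1 h detection. Measured by: luminescent adenylate kinase detection reagent. Read-out: signal increase indicating cell lysis. Benchmarks: Clomiphene.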
# PglD DTNB: PglD (C. jejuni) enzyme inhibition | inhibition, % at 12.5 µM | 0.098% of 360,000 active | purified PglD enzyme, DTNB colorimetric CoA detection; in the data active means inhibition above about 16%, passing the limit was not always enough
# Mot1-301 SUMO: SUMOylation pathway inhibition by Mot1-301 growth rescue | AID 2716 | 1% of 320,000 active | growth rescue, % at 18.8 µM | S. cerevisiae Mot1-301 growth rescue, ATP luminescence, 38.5C; percent above DMSO median, 100 means doubled;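 active means every valid replicate shows activation above 250% relative to neutral control wells; inactive means the rest, any valid replicate at or below 250%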
# CR mimetic SO: lowers age-related superoxide in aged yeast cells | S. cerevisiae aged cells, superoxide DHE fluorescence; stronger effect = lower value | superoxide response (% of plate mean), % at 10 µM | 0.18% of 330,000 active | AID 2690;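 active means superoxide response under a set limit, about three screen SD below normal, cut at about 65% in these data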;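 further: yeast aged for seven days with compound at 30 °C before DHE staining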
# Mot1 SUMO dose: yeast SUMO pathway inhibition in dose response. 2,300 tested, under 10 active. shares compounds with Mot1-301 SUMO. growth activity, percent, % at 42 µM. AID 493004. S. cerevisiae Mot1-301 galactose growth, ATP luminescence, 24 h; -100 = growth of slx-deleted rescue strain;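 active means Signal drops as the depositor expects, and the fitted half-maximal dose is no more than ten times the top valid tested dose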;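 further: more negative values mean stronger growth rescue toward the control strain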
# Hits are given with their value; 0 = inactive; - = no result given; + = active, no number. Shown are actives, neighbours in structure and some others; about 2.2% of the full set was active somewhere.
SMILES,rRNA inh HTS,Cneo AK release,PglD DTNB,Mot1-301 SUMO,CR mimetic SO,Mot1 SUMO dose
CC1(C(=O)NS(=O)(=O)c2ccc(C#N)cc2)CCN1C(=O)C1(c2ccc(Cl)cc2)CCC1 (stereo not given),0,0,0,-,-,-
O=C(Nc1cnn(Cc2ccc(Cl)cc2)c1)c1ccc([N+](=O)[O-])cc1,-,0,0,390,0,0
CN1CCN(c2nc3ccccc3nc2C(C#N)S(=O)(=O)c2ccccc2)CC1 (stereo not given),0,-,-,0,0,-
COC(=O)c1ccc(CSc2nnnn2-c2ccccc2)o1,-,0,0,+,0,0
Cc1noc(C)c1S(=O)(=O)Nc1ccc2c(c1)C(=O)N([C@H](C)CO)C[C@@H](C)[C@H](CN(C)Cc1ccccc1)OCCCC[C@@H](C)O2,0,0,0,-,-,-
CCc1ccc(NC(=S)N(Cc2cccc(Br)c2)CC2CCC(C(=O)O)CC2)cc1 (stereo not given),0,-,-,592,0,0
C=CC[C@]1(C(=O)OC)N=C(c2ccc(OCCCO)cc2)O[C@H]1c1ccccc1,-,0,0,-,-,-
CCOC(=O)C1=C(C)Nc2ncnn2C1/C=C/c1ccccc1 (stereo not given),-,0,0,613,0,0
C[C@@H]1CN([C@@H](C)CO)C(=O)c2cc(C#C[C@@H](C)O)cnc2O[C@H]1CN(C)C(=O)Nc1ccc(F)cc1,0,0,0,-,-,-
CCOc1ccc(OCC)c(NC(=O)C2COc3ccccc3O2)c1 (stereo not given),-,0,0,824,0,0
C[C@H]1CN([C@@H](C)CO)C(=O)c2cccc(NS(=O)(=O)c3ccc(F)cc3)c2O[C@@H]1CN(C)S(=O)(=O)c1cn(C)cn1,0,0,0,-,-,-
Cc1cccc(NC(=O)c2cc(-c3cc(Cl)ccc3O)n[nH]2)c1,-,0,0,0,0,-
O=c1c2ccccc2nc(SCc2nnc(-c3ccccc3)o2)n1-c1ccc(F)cc1F,-,0,0,466,0,0
O=C(/C=C/N1CCOCC1)c1coc2ccccc12,-,0,0,425,0,0
COc1ccccc1S(=O)(=O)N1[C@@H]2CNC[C@H]1C2c1ccc(-c2cccnc2)cc1 (stereo not given in full),0,-,-,-,-,-
O=C(COc1ccc(Cl)cc1)NCCCNC(=O)c1ccccn1,0,0,0,565,0,0
CC(=O)c1c(N)[nH]c(-c2ccccc2)nc1=S,-,0,0,886,0,0
CCCCSCCCNC(=O)Nc1cccc(OC)c1,0,0,0,549,0,0
CCOc1ccc2[nH]c(C(=O)N/N=C/c3ccccc3OC)cc2c1,0,0,0,0,0,-
CCCN1C[C@@H](C)[C@H](OC)CN(C)C(=O)c2cc(NC(=O)NC3CCCC3)ccc2OC[C@@H]1C,0,-,-,-,-,-
CS(=O)(=O)Nc1ccc2c(c1)[C@H]1C[C@@H](CC(=O)NCC3CC3)O[C@@H](CO)[C@H]1O2,0,0,0,-,-,-
COc1cccc(NC(=O)CNC(=O)c2ccc(C)cc2)c1,0,0,0,499,0,0
O=C(OCn1nnc2ccccc2c1=O)c1cccnc1,-,0,0,0,0,-
O=S(=O)(Cc1ccccc1)NCc1ccccn1,0,0,0,611,0,0
Cc1ccc(C(=O)c2cc([N+](=O)[O-])ccc2N2CCOCC2)cc1C,-,-,-,0,0,-
SMILES,rRNA inh HTS,Cneo AK release,PglD DTNB,Mot1-301 SUMO,CR mimetic SO,Mot1 SUMO dose
CC1(C)CC(=O)C(CC2CCCCC2=O)C(=O)C1 (stereo not given),0,0,0,575,0,0
C[C@H](CO)N1C[C@H](C)[C@@H](CN(C)C)Oc2ccc(NC(=O)Nc3cccc4ccccc34)cc2CC1=O,0,0,0,-,-,-
COc1ccc(N2C(=O)CCC(C(=O)NCc3cccnc3)C2c2ccc(OC)c(OC)c2)cc1 (stereo not given),-,0,0,359,0,0
CC1(C)CCc2cc(CN3CCN(c4ccccn4)CC3)ccc2O1,0,0,0,725,0,0
COc1ccc(C(=O)N/C(=C\c2cc(OC)c(OC)cc2[N+](=O)[O-])C(=O)NCCO)cc1,0,-,-,993,0,0
COc1ccc(C(=O)NCC(=O)Nc2ccccc2)cc1OC,-,0,0,449,0,0
Cc1c(NC(=O)c2cc(-c3ccccc3O)on2)c(=O)n(-c2ccccc2)n1C,0,-,-,441,0,0
COc1ccc(-c2ccc3n(c2=O)C[C@H]2[C@H](CO)[C@@H](C(=O)NC4CCC4)N(S(C)(=O)=O)[C@@H]32)cc1,0,0,0,-,-,-
Cc1cc(C)n(-c2nc(-c3cccc(Cl)c3)cs2)n1,-,0,0,434,0,0
Cc1cc(C)cc(C(=O)NC(CC(N)=O)c2ccc(NCCN3CCOCC3)c([N+](=O)[O-])c2)c1 (stereo not given),0,0,0,644,0,0
O=C(O)/C=C/c1cccnc1,0,0,0,399,0,0
Cc1onc(-c2ccccc2Cl)c1C(=O)N1CCc2ccccc2C1,-,0,0,680,0,0
Nc1nnc(CC(=O)N2CCCCC2)s1,-,0,0,396,0,0
CN(C)c1ccc(/C=N\Nc2ccccn2)cc1,0,0,0,458,0,0
COC(=O)c1ccc2nc(-c3ccc(C)cc3)c(Cc3ccc(C)cc3)n2c1,0,-,-,-,-,-
CCC1SC2=NC(C)=C(C(=O)OC)C(c3ccc(C(=O)OC)cc3)N2C1=O (stereo not given),-,0,0,0,0,-
O=C(CSc1nc2nc(-c3cccs3)cc(C(F)(F)F)c2c(=O)[nH]1)Nc1ccc(F)c(F)c1,0,-,-,0,0,-
Cc1cnc(NC(=O)CSc2nc3ccccc3s2)s1,-,0,0,395,0,0
O=C(NNc1ccccc1)C(CCO)C(=O)NNc1ccccc1,0,-,-,404,0,0
Cc1cc(C)n(-c2ccc(C(=O)C(C#N)c3nc4ccccc4n3C)cc2)n1 (stereo not given),-,0,0,775,0,0
Cc1ccc(C(=O)NC2CCCCN(C)C2=O)cc1 (stereo not given),0,-,-,-,-,-
COc1ccc(Nc2nc(N)nc(CSC(=S)N3CCCCC3)n2)cc1,0,0,0,0,0,-
CC(=O)Nc1nc2ccc(NC(=O)c3ccco3)cc2s1,-,0,0,0,0,-
COc1cccc(NC(=O)CN(C)C(=O)C2CC(=O)N(CCc3ccc(OC)c(OC)c3)C2)c1 (stereo not given),0,0,0,-,-,-
O=C1CN(C(=O)COC(=O)c2ccccc2NCc2ccco2)c2ccccc2N1,-,0,0,728,0,0
CCn1c(=O)c(C(=O)Nn2c(C)nc3ccccc3c2=O)c(O)c2ccccc21,-,0,0,0,0,-
CCCN1C(=O)c2[nH]nc(-c3cc(Cl)c(C)cc3O)c2C1c1ccc(O)c(OC)c1 (stereo not given),0,-,-,571,0,0
